Screening results: PubChem, several laboratories
Only some compounds are listed: those with a hit (about 1.8% of all), similar ones and a draw of the others.
NR2E3 ag-1 – human photoreceptor-specific nuclear receptor agonism | Q9Y5X4 | inhibition of corepressor binding, % at 3.98 µM | CHO-S Gal4-NCOR/VP16-NR2E3 two-hybrid, luciferase | 360,000 tested, 0.35% active;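 active means inhibition above the mean of all tested compounds plus 3 SD, cut at about 70% in these data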;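 further: 0% = DMSO with NR2E3 transfected cells and 100% = cells lacking NR2E3 construct; higher means lower luciferase signal from less NR2E3 corepressor binding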
Target sequence (Q9Y5X4 whole entry, looked up, the tested form may be a part): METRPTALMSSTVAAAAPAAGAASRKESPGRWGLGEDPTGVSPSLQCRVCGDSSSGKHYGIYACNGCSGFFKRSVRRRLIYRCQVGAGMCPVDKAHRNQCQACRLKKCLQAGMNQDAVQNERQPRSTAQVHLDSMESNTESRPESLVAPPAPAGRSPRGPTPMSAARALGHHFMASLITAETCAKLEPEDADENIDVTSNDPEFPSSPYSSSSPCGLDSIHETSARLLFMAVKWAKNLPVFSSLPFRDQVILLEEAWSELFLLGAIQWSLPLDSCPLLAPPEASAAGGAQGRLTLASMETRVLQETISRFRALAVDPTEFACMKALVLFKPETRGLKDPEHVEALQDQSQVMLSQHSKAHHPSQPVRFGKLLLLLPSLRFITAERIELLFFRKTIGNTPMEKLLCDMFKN
Jurkat NFkB inh – inhibitors of the PMA/ionomycin-induced NF-kB reporter in Jurkat cells; PMA/ionomycin-induced NF-kB luciferase reporter, luminescence; inhibition, % at 4 µM; 330,000 tested, 0.53% active; AID 435003; in the data active means inhibition above about 50%
GalR3 antagonist – blocks the human galanin receptor 3; O60755; inhibition, % at 3 µM; 360,000 tested, 0.44% active; HEK293 GalR3-CNG cAMP membrane potential fluorescence; galR3 body fused to GalR1 C-terminus;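 active means inhibition above the screen-wide average plus 3 SD, cut at about 13% in these data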;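 further: forskolin and galanin both at EC90 stimulate the cells; cAMP rise reported by CNG channel membrane potential dye signal; 0% = forskolin plus galanin with DMSO and 100% = forskolin alone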
Target sequence (O60755 1-299 limits assumed): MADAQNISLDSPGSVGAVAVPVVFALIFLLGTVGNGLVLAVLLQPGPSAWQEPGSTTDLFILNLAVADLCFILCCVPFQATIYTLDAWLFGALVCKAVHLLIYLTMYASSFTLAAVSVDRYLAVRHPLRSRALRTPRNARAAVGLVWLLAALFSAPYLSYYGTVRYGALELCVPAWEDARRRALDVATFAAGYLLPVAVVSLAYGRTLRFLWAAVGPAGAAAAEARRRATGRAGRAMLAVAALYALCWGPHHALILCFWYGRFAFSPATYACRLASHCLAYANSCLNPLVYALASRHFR
NR2E3 ag-2 – activates human photoreceptor nuclear receptor NR2E3. inhibition of corepressor binding, % at 4.78 µM. Q9Y5X4. 320,000 tested, 0.12% active. GST-NR2E3/biotin-RetCOR TR-FRET, 1536-well. AID 2300;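 active means percent inhibition above the cutoff of mean plus 3 SD of all tested compounds, set per screening campaign, cut at about 20% in these data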;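 further: 0% = DMSO wells and 100% = biotin wells as full block of FRET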
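system = GST-tagged NR2E3 plus biotinylated RetCOR corepressor | input = 1.35 nM GST-NR2E3 | also added = 7 nM biotin-RetCOR | schedule = 5 h incubation at 4 °C | measured by = TR-FRET with europium anti-GST and streptavidin-D2, 340 nm excitation | read-out = percent loss of FRET ratio relative to control wells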
697 NFkB inh – inhibitors of the PMA/ionomycin-induced NF-kB reporter in 697 B cells; AID 435022; 697 B-cell NF-kB luciferase reporter, 16 h; 330,000 tested, 0.33% active; inhibition, % at 4 µM; in the data active means inhibition above about 35%
Gli-Sufu antag – antagonists of Gli-Sufu signaling; Sufu-KO-LIGHT fibroblasts, Gli luciferase reporter luminescence; inhibition, % at 5 µM; 340,000 tested, 0.74% active; AID 588413;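 active means inhibition above about 55%, limit read from the data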;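 further: 0% = DMSO-treated cells and 100% = wells with medium but no cells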
Jurkat NFkB conf – lowers PMA/ionomycin-induced NF-kB signal in Jurkat cells; inhibition, % at 4 µM; 2,700 tested, 27% active; Jurkat NF-kB luciferase, 16 h; shares compounds with Jurkat NFkB inh;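 active means inhibition reaching about 45% at 4 µM in either replicate, limit read from the data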;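 further: plate controls were PMA/ionomycin stimulated DMSO wells for no effect and unstimulated DMSO wells for full effect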
* marks the source's active call; other numbers are inactive results.

How did CC(=O)n1cc(N(C(=O)CCl)c2ccc(C)cc2)c2ccccc21 do in these assays?
NR2E3 ag-1: -12; Jurkat NFkB inh: 76*; GalR3 antagonist: -5; NR2E3 ag-2: -1; 697 NFkB inh: 8; Gli-Sufu antag: 4; Jurkat NFkB conf: -1

What do the screens show for `Cc1ccccc1C(=O)Oc1ccccc1N1C(=O)C2CC=CCC2C1=O` (configuration not stated)?
NR2E3 ag-1: 4; Jurkat NFkB inh: -2; GalR3 antagonist: 1; NR2E3 ag-2: -2; 697 NFkB inh: -2; Gli-Sufu antag: 9

What do the screens show for `COc1ccccc1NC(CC(=O)c1ccccc1)C(=O)OCC(=O)c1ccc(F)cc1` (configuration not stated)?
NR2E3 ag-1: -137; Jurkat NFkB inh: -173; GalR3 antagonist: -1; NR2E3 ag-2: 0; 697 NFkB inh: -168; Gli-Sufu antag: -15; Jurkat NFkB conf: -41

Results for CC#CC(=O)N1CCC(n2nccc2NC(=O)c2ccc3c(c2)OCO3)CC1 ?
NR2E3 ag-1: -52; Jurkat NFkB inh: 74*; GalR3 antagonist: -3; NR2E3 ag-2: 3; 697 NFkB inh: 9; Gli-Sufu antag: 14; Jurkat NFkB conf: 36

Results for CCOc1ccc(CCN2C(=S)N([C@@H](Cc3ccc(O)cc3)CN3CCC[C@@H]3CN3C(=S)NC[C@@H]3Cc3ccc(O)cc3)C[C@@H]2Cc2ccc(O)cc2)cc1 ?
NR2E3 ag-1: -16; GalR3 antagonist: -5

What do the screens show for `O=C(NCc1cccs1)c1cccc(N2CCCC2=O)c1`?
NR2E3 ag-1: -25; Jurkat NFkB inh: -12; GalR3 antagonist: -2; NR2E3 ag-2: 1; 697 NFkB inh: -20; Gli-Sufu antag: -16

What do the screens show for `O=C(N[C@H](C(=O)N1CCC[C@H]1C(=O)NC1CCCC1)c1ccccc1)c1ccccc1`?
GalR3 antagonist: -7

What do the screens show for `COc1nc(NC2OC(CO)C(O)C(O)C2O)c(N)c(=O)[nH]1` (configuration not stated)?
NR2E3 ag-1: 5; GalR3 antagonist: -1; Gli-Sufu antag: 5

What do the screens show for `CCOC(=O)c1sc(=NC(=O)c2ccc(Cl)s2)n(C)c1C`?
NR2E3 ag-1: -129; Jurkat NFkB inh: -206; GalR3 antagonist: -3; NR2E3 ag-2: 7; 697 NFkB inh: -153; Gli-Sufu antag: -57; Jurkat NFkB conf: -83

What do the screens show for `CN(C)CCCn1cnc2c(c1=N)C(c1ccccc1)c1ccc3ccccc3c1O2` (configuration not stated)?
NR2E3 ag-1: 29; Jurkat NFkB inh: 87*; GalR3 antagonist: -12; NR2E3 ag-2: -1; 697 NFkB inh: 2; Gli-Sufu antag: 12; Jurkat NFkB conf: 24

Results for CCCCN(C)C(=O)c1sc(=O)n(CC(=O)c2ccccc2OC)c1C ?
NR2E3 ag-1: -6; GalR3 antagonist: 4

How did Cc1ccc2nc(/C(C#N)=C\c3ccc([N+](=O)[O-])o3)[nH]c2c1 do in these assays?
NR2E3 ag-1: -10; Jurkat NFkB inh: 59*; GalR3 antagonist: -6; NR2E3 ag-2: 4; 697 NFkB inh: -55; Jurkat NFkB conf: 16

Results for Cc1nn(S(=O)(=O)c2ccc(Br)cc2)c(C)c1S(=O)(=O)N1CCOCC1 ?
NR2E3 ag-1: 6; Jurkat NFkB inh: 8; GalR3 antagonist: -7; NR2E3 ag-2: 0; 697 NFkB inh: -5; Gli-Sufu antag: -1

What do the screens show for `CCOC(=O)C1(CCOc2ccccc2)CCN(Cc2ccccc2O)CC1`?
NR2E3 ag-1: 7; GalR3 antagonist: -8; NR2E3 ag-2: 1; Gli-Sufu antag: 3

How did COc1ccc(OC)c(CN2CCC(Cc3ccccc3)CC2)c1 do in these assays?
NR2E3 ag-1: -16; Jurkat NFkB inh: 19; GalR3 antagonist: -11; NR2E3 ag-2: 2; 697 NFkB inh: 12; Gli-Sufu antag: 25

Results for O=C(Nc1ccc2c(c1)OCO2)c1ccc(Cl)s1 ?
NR2E3 ag-1: -89; Jurkat NFkB inh: -155; GalR3 antagonist: -7; NR2E3 ag-2: -1; 697 NFkB inh: -88; Gli-Sufu antag: -54; Jurkat NFkB conf: -87

How did CCc1ccc(N2C(=O)C(Cl)=C(Nc3ccc(C(=O)N4CCCC4)cc3)C2=O)cc1 do in these assays?
NR2E3 ag-1: -13; Jurkat NFkB inh: 83*; NR2E3 ag-2: 2; 697 NFkB inh: -117; Gli-Sufu antag: 2; Jurkat NFkB conf: 88*

What do the screens show for `COc1ccc(C(=O)NNC(=S)Nc2ccccc2)cc1`?
NR2E3 ag-1: -117; Jurkat NFkB inh: -173; GalR3 antagonist: -5; NR2E3 ag-2: -3; 697 NFkB inh: -152; Gli-Sufu antag: -9; Jurkat NFkB conf: -116

Results for COc1ccc(N(C)C2=NS(=O)(=O)c3ccccc32)cc1 ?
NR2E3 ag-1: -66; Jurkat NFkB inh: 56*; GalR3 antagonist: -5; NR2E3 ag-2: 0; 697 NFkB inh: -73; Gli-Sufu antag: -5; Jurkat NFkB conf: 39

How did CC(=O)Nc1ccc(/C=C/c2nc3ccccc3o2)cc1 do in these assays?
NR2E3 ag-1: -182; Jurkat NFkB inh: -150; GalR3 antagonist: -9; NR2E3 ag-2: 1; 697 NFkB inh: -145; Gli-Sufu antag: -94; Jurkat NFkB conf: -100

What do the screens show for `O=C(c1cc2cc3ccc(Cl)cc3nc2o1)N1CCCCCC1`?
NR2E3 ag-1: -106; Jurkat NFkB inh: -159; NR2E3 ag-2: -1; 697 NFkB inh: -181; Gli-Sufu antag: -66; Jurkat NFkB conf: -90

How did O=C(NCC1CCN(C(=O)C(=O)c2cc3ccccc3o2)CC1)c1cccnc1 do in these assays?
GalR3 antagonist: -7

Results for Cc1cccc(S(=O)(=O)N2CCC[C@H]2C(=O)N2CCC[C@@H]2C(=O)NCc2ccccc2)c1 ?
GalR3 antagonist: -5

Results for O=C(Nc1ccc(N2CCCCC2)cc1)c1ccccn1 ?
NR2E3 ag-1: 55; Jurkat NFkB inh: 67*; NR2E3 ag-2: -4; 697 NFkB inh: 21; Gli-Sufu antag: 64*; Jurkat NFkB conf: 69*

What do the screens show for `O=S(=O)(c1ccc(Cl)cc1)c1snnc1-c1ccccc1`?
NR2E3 ag-1: 0; Jurkat NFkB inh: 53*; GalR3 antagonist: -5; NR2E3 ag-2: 1; 697 NFkB inh: -96; Gli-Sufu antag: 7; Jurkat NFkB conf: 12

How did O=S(=O)(c1ccc(C(F)(F)F)cc1)N1CCCc2nc(-c3ccccc3)ccc21 do in these assays?
GalR3 antagonist: -8

Results for Cc1ccc(N2C(=O)c3cccc4c(N)ccc(c34)C2=O)c2cccnc12 ?
NR2E3 ag-1: -23; Jurkat NFkB inh: 75*; GalR3 antagonist: 19*; NR2E3 ag-2: -1; 697 NFkB inh: -213; Gli-Sufu antag: 41; Jurkat NFkB conf: 43
